Among the data in ChEMBL document CHEMBL3232819, “Synthesis and biological evaluation of new pyrazolone-pyridazine conjugates as anti-inflammatory and analgesic agents” (Bioorg Med Chem, 2014) are Activity and IC50 values, retold here.

Test [1] relates to Mus musculus. As to the kind of experiment: Analgesic activity in Swiss Albino mouse assessed as inhibition of acetic acid-induced writhing at 25 mg/kg, po administered 30 mins before to acetic acid challenge measured for 15 mins relative to vehicle-treated control. It is filed as functional. Also noted: scale not given: the % may be the effect or the level left. The method, boiled down: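 Male Swiss albino mice, 25–32 g, n=6/group, dosed by oral gavage (5 mL/kg) in 1% CMC; vehicle controls. Mice habituated 30 min in test cage. Writhing induced by 0.1 mL 1% acetic acid ip at 30 min post-dose. Abdominal contractions counted for 15 min from the 5th min after injection. % protection = (n−n0)/n × 100 using group mean writhes. Mean ± SEM, one-way ANOVA/Bonferroni.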
Background: Writhing tests count abdominal constrictions after an irritant is injected.

The test system of test [2] is Mus musculus. In words: Antiinflammatory activity in Swiss Albino mouse assessed as inhibition of carrageenan-induced paw edema at 25 mg/kg, po administered 30 mins before carrageenan challenge relative to vehicle-treated control. Also noted: scale not given: the % may be the effect or the level left. In kind it is functional. In short, it runs like this: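 Male Swiss albino mice, 25–32 g, six per group, given drug in 1% CMC orally 30 min before subplantar right hind paw injection of carrageenan (1% w/v in 0.9% saline, 0.05 mL/mouse). […] Mean ± SEM, one-way ANOVA/Bonferroni.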
A general note: In the carrageenan paw model, swelling and tenderness develop within hours.

For test [3], the system named is Mus musculus. In words: Antiinflammatory activity in Swiss Albino mouse assessed as inhibition of carrageenan-induced TNFalpha production in serum at 25 mg/kg, po administered 30 mins before carrageenan challenge after 30 mins by ELISA (reference value: 15.48 +/- 0.31 ng/ml). In kind it is functional.
The test system of test [4] is Mus musculus. In words: Antiinflammatory activity in Swiss Albino mouse assessed as inhibition of carrageenan-induced IL-6 production in serum at 25 mg/kg, po administered 30 mins before carrageenan challenge after 30 mins by ELISA (reference value: 23.8 +/- 2.5 ng/ml). It is filed as functional. (In an ELISA, binding on a coated surface is turned into a signal by an enzyme label.)

Test [5] has as its target T1, Prostaglandin G/H synthase 1 (Ovis aries, UniProt P05979).
T1 sequence (P05979 whole entry): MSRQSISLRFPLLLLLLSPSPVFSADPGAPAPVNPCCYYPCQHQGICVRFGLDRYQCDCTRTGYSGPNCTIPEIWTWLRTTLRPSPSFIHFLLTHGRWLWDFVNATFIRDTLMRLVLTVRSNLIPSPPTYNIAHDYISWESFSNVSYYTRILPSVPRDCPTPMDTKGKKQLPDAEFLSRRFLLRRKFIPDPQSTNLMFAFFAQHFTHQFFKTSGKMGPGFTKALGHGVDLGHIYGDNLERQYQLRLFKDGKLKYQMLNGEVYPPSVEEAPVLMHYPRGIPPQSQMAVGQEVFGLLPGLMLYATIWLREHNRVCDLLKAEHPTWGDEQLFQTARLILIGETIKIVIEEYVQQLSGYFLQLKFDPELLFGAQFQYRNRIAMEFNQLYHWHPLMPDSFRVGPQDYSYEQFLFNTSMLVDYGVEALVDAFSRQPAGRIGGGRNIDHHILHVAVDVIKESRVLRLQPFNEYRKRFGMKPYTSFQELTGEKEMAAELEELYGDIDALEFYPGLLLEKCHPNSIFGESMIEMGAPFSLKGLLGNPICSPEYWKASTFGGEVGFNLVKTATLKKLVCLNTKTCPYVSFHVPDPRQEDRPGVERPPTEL
In words: Inhibition of ovine COX1 using arachidonic acid as substrate assessed as conversion of PGH2 to PGF2alpha after 10 mins by EIA. In short, it runs like this: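 Ovine COX-1 EIA kit: enzyme with heme and DMSO-dissolved sample in 0.1 M Tris-HCl pH 8, 5 mM EDTA, 2 mM phenol, preincubated 10 min at 37 °C; arachidonic acid added (final 100 µM), stopped after 2 min with HCl, SnCl2 reduction 5 min RT; PGF2α by EIA (18 h RT, Ellman's, 410 nm). IC50 versus untreated control incubations.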

Take `CN1CCN(c2ccc(Nc3ccccc3NC3=NNC(=O)C3)nn2)CC1`: the Activity with Mus musculus [1] was 41.2%; in the test with Mus musculus [2] it was 35.3%; in the test on Mus musculus [3], 9.34 ng/mL; with Mus musculus [4], 19.5 ng/mL.
In the same order, the values of `O=C1CC(Nc2ccccc2Nc2ccc(Cl)nn2)=NN1` are 33.4%, 11.2%, 13.2 ng/mL and 21.4 ng/mL.
As usually defined, the IC50 is the point on the concentration scale where inhibition reaches its midpoint. Turning to `O=C1CC(Nc2ccccc2Nc2ccc(Nc3ccccc3Cl)nn2)=NN1`, the Activity in the test with Mus musculus [1] was 57.2%; in the test on Mus musculus [2], 54.3%; with Mus musculus [3], 6.4 ng/mL; in the test on Mus musculus [4], 10.65 ng/mL. Further, in test [5], the IC50 came out at 4.02 µM.
As for `NS(=O)(=O)c1ccc(Nc2ccc(Nc3ccccc3NC3=NNC(=O)C3)nn2)cc1`, the Activity is 11.3% in the test with Mus musculus [1], 15.4% in the test with Mus musculus [2], 16.7 ng/mL in the test on Mus musculus [3] and 21.43 ng/mL in the test with Mus musculus [4].
As to `NC(=O)c1ccccc1Oc1ccc(Nc2ccccc2NC2=NNC(=O)C2)nn1`, the Activity worked out at 14.2% in the test on Mus musculus [1], 9.3% in the test with Mus musculus [2], 11.98 ng/mL in the test with Mus musculus [3] and 22.6 ng/mL in the test on Mus musculus [4].
Consider `O=C1CC(Nc2ccccc2Nc2ccc(Nc3ccc(Cl)cc3)nn2)=NN1`, for which the Activity in the test with Mus musculus [1] turned out to be 68.3%; with Mus musculus [2] it was 35.4%; with Mus musculus [3], 7.12 ng/mL; with Mus musculus [4], 9.76 ng/mL. The IC50 in test [5] amounted to 4.46 µM.
In the same order, the values of `O=C1CC(Nc2ccccc2Nc2ccc(N3CCCCC3)nn2)=NN1` are 55.6%, 59.4%, 7.5 ng/mL, 16.5 ng/mL and 3.15 µM.
On to `NC(=O)c1ccccc1Nc1ccc(Nc2ccccc2NC2=NNC(=O)C2)nn1`, for which the Activity in the test on Mus musculus [1] worked out at 13.2%; in the test with Mus musculus [2] it was 18.2%; in the test on Mus musculus [3], 12.5 ng/mL; in the test with Mus musculus [4], 22.3 ng/mL.
The like results for `O=C([O-])Cc1ccccc1Nc1c(Cl)cccc1Cl.[Na+]` [DICLOFENAC SODIUM] were, in that order, 83.3%, 61.5%, 5.01 ng/mL and 7.6 ng/mL.
As to `O=C1CC(Nc2ccccc2Nc2ccc(Nc3cccc([N+](=O)[O-])c3)nn2)=NN1`, the Activity in the test with Mus musculus [1] was found to be 13.2%; in the test on Mus musculus [2], 5.4%; in the test with Mus musculus [3], 13.5 ng/mL; in the test on Mus musculus [4] it was 18.3 ng/mL.
For `O=C1CC(Nc2ccccc2Nc2ccc(N3CCOCC3)nn2)=NN1`, the Activity is 63.7% in the test with Mus musculus [1], 62.3% in the test on Mus musculus [2], 7.2 ng/mL in the test with Mus musculus [3] and 11.8 ng/mL with Mus musculus [4]. Also, the 50% inhibitory concentration (IC50) in test [5] worked out at 2.86 µM.
For the compound `O=C1CC(Nc2ccccc2Nc2ccc(Nc3ccccc3F)nn2)=NN1`, the Activity with Mus musculus [1] worked out at 36.1%; in the test on Mus musculus [2], 11.2%; in the test on Mus musculus [3], 11.2 ng/mL; in the test with Mus musculus [4] it was 17.3 ng/mL.
The like results for `CCOc1ccc(Nc2ccccc2NC2=NNC(=O)C2)nn1` were, in that order, 18.2%, 10.2%, 12.4 ng/mL and 22.4 ng/mL.
